High-throughput results from PubChem.
This is a sample that favours compounds with a hit; in the whole collection about 4.1% have one here.
KCNQ1 block: inhibitors of human KCNQ1 potassium channel; P51787; CHO-K1 KCNQ1, FluxOR thallium flux fluorescence; stronger effect = higher value; B-score at 10 µM; actives 1.3% (n = 310,000); AID 2642;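 active = compounds whose thallium flux B-score, printed positive for inhibition, exceeds three library SD while starting fluorescence stays within three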;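 note: channel opened by potassium depolarization with thallium stimulus after 20 min compound exposure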
KCNQ1 pot: potentiates or activates the human KCNQ1 potassium channel; actives 0.35% (n = 310,000); CHO-K1 KCNQ1, thallium flux FluxOR fluorescence; stronger effect = higher value; P51787; B-score at 10 µM;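 active = fluorescence ratio B-score, a plate-corrected score, at least three library SD, with initial intensity B-score within 5 SD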
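Assay system: CHO-K1 cells stably expressing KCNQ1; Medium: assay buffer with matched DMSO; Also added: K+/Tl+ depolarizing stimulus; Dosing: single dose; Timing: dye 90 min, compound 20 min, room temperature; Measured by: kinetic FluxOR thallium fluorescence, 10-s 1-Hz baseline, 110-s post-stimulus read; Read-out: peak-minus-minimum fluorescence over initial fluorescence, negative-control normalized, B-scored.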
KCNK9 block: human KCNK9 channel inhibition. HEK293 KCNK9, FluxOR thallium flux fluorescence; stronger effect = lower value. AID 488922. B-score at 10 µM. actives 1.2% (n = 310,000). Q9NPC2;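 active = ratio B-score over 3 SD below the library mean, with starting fluorescence within 5 SD of its mean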;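 note: negative B-score means less thallium flux so channel inhibition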
Target sequence (Q9NPC2 whole entry, looked up): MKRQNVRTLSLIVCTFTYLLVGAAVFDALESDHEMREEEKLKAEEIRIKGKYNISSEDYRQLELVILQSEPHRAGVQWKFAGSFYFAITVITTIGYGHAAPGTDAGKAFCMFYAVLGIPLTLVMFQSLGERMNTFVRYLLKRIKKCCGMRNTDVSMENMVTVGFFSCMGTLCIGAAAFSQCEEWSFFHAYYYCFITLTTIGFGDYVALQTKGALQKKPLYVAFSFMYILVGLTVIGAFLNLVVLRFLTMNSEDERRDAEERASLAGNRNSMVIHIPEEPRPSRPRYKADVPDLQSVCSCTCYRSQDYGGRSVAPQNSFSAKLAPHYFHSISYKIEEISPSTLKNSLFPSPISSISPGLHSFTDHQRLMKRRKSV
KCNK3 block: human KCNK3 channel inhibition, primary screen; actives 0.84% (n = 340,000); CHO-KCNK3 thallium flux, FluxOR fluorescence; stronger effect = lower value; B-score at 10 µM;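 active = B-score under library mean minus 4 SD, starting fluorescence ratio at most library mean plus 5 SD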;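 note: more negative B-score means stronger inhibition of thallium flux through KCNK3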
Target sequence (O14649 whole entry, looked up): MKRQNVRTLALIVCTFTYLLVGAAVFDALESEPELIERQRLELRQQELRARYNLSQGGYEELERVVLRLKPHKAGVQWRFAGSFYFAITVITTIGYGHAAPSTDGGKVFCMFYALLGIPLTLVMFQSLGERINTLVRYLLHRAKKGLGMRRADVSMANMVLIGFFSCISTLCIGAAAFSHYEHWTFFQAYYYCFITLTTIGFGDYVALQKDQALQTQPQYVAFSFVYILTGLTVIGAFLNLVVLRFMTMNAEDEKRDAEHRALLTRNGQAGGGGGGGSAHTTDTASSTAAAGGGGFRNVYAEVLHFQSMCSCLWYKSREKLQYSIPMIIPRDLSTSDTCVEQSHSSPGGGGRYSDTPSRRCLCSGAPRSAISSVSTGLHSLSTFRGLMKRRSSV
hERG protect: hERG (human) protection from proarrhythmic block; activation (rescue from dofetilide block), less the hit threshold, % at 10 µM; CHO-hERG, FluxOR thallium flux, dofetilide IC70 present; actives 0.51% (n = 310,000); Q12809; AID 1511;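 active = activation above the mean of controls blocked by dofetilide plus 5 SD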;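 note: thallium influx through hERG after potassium depolarization seen as dye fluorescence rise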
Cl transport mod: modulators of human KCC2 chloride dependent transport | AID 1456 | KCC2 cells, thallium flux FluoZin-2 fluorescence | B-score of Tl+ flux slope (higher = more flux/activation; lower = inhibition) at 10 µM | actives 2.2% (n = 190,000);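 active = thallium flux slope and its plate-corrected score both differing from the plate sample mean at a set confidence after two filtering rounds, in either direction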;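 note: slope of fluorescence scaled to starting intensity during 10 to 20 s after thallium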
KCC2 sec1: confirmation of human KCC2 transport modulators; shares compounds with Cl transport mod; HEK293-KCC2, thallium flux, FluoZin2 fluorescence; stronger effect = higher value; normalised thallium flux (F/F0 slope) at 10 µM; actives 15% (n = 3,700); AID 1713;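 active = thallium flux slope above the same plate's solvent-only control mean plus 3 SD; inconclusive = the two replicate wells disagree; inactive = no significant difference from solvent-only control wells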
KCC2 bumet counter: thallium flux persisting under bumetanide in KCC2 cells, counter-screen secondary assay; shares compounds with Cl transport mod; HEK293-KCC2 + bumetanide/ouabain, thallium flux FluoZin2; stronger effect = higher value; normalized thallium flux at 10 µM; actives 49% (n = 3,700);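 active = thallium entry rate above the same plate's blocked-transporter control wells by more than 3 SD; inconclusive = the two repeat wells disagree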;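 note: raw slope of fluorescence over initial fluorescence between 10 and 20 s after thallium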
KCC2 sec2: KCC2 (human) modulation, second secondary assay; shares compounds with Cl transport mod; HEK293-KCC2, thallium flux FluoZin2 fluorescence; actives lie on both sides; F/F0 rise rate, 10–20 s post-thallium; normalized thallium flux at 10 µM; actives 23% (n = 3,700); AID 1715;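 active = thallium flux slope more than 3 SD above or below the plate's solvent-only control mean, mostly below; inconclusive = the two repeat wells disagreed; inactive = no significant shift from solvent-only controls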;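 note: raw slope with 0.1% DMSO as baseline and bumetanide as block control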
HEK293 Tl flux: parental HEK flux effect, counter-screen. shares compounds with Cl transport mod. HEK293 parental cells, thallium flux FluoZin2, ouabain; baseline-ratio fluorescence slope, 10–20 s after thallium. thallium flux rate (normalised fluorescence) at 10 µM. actives 46% (n = 3,700). AID 1716;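 active = thallium flux rate significantly above the same plate's solvent-only control wells, beyond their mean plus 3 SD; inconclusive = the two replicate wells gave conflicting results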
KCC2 retest ouab: confirmation of human KCC2 modulators with ouabain. shares compounds with Cl transport mod. HEK293-KCC2, thallium flux FluoZin2 fluorescence; bidirectional: low = inhibitor, high = activator. raw Tl+ flux slope (below DMSO = inhibition, above = activation) at 10 µM. actives 48% (n = 3,700). AID 1717;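 active = thallium flux slope beyond 3 SD from same-plate DMSO control mean in most replicates, usually higher, sometimes lower; inconclusive = repeat tests gave conflicting results; inactive = no significant difference from controls in most replicates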;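 note: slope of initial-normalized fluorescence between seconds 10 and 20 after thallium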
HEK counter2: acts in parental HEK cells, second KCC2 counter-screen; shares compounds with Cl transport mod; HEK293 parental, thallium flux FluoZin-2 fluorescence slope; thallium flux slope at 10 µM; actives 33% (n = 3,700);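 active = thallium flux slope above the same plate's solvent-control mean plus 3 SD in both duplicate wells; inconclusive = duplicate wells that disagreed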;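 note: run without ouabain in cells lacking the KCC2 cotransporter; slope of fluorescence scaled to its starting value between 10 and 20 s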
Starred values were filed as active, the others as inactive; i = inactive; ? = inconclusive; / = no result shown.

SMILES | KCNQ1 block | KCNQ1 pot | KCNK9 block | KCNK3 block | hERG protect | Cl transport mod | KCC2 sec1 | KCC2 bumet counter | KCC2 sec2 | HEK293 Tl flux | KCC2 retest ouab | HEK counter2
O=c1nc(Nc2cccc(Cl)c2)oc2cc(Cl)oc(=O)c12 | i | i | i | i | -7.7 | -4.53* | 0.00622 | 0.00485 | 0.029 | 0.00646 | ? | 0.0102
COc1ccccc1C(=O)NC(=S)N1CCc2ccccc21 | i | i | i | i | -16.3 | 6.54* | 0.00968 | 0.0188* | 0.0297 | 0.00855* | ? | 0.00937
COC(=O)CSc1nc2ccc(NC(=O)c3ccccc3C(=O)N3CCOCC3)cc2s1 | i | i | i | i | -19.0 | -0.231 | / | / | / | / | / | /
CCn1nnc(NC(=S)NC(=O)c2ccc(-c3cccc(Cl)c3)o2)n1 | i | i | i | i | -4.9 | 66.9* | ? | 0.0848* | 0.0645* | 0.0567* | 0.0658* | 0.0536*
C[C@H](CO)N1C[C@H](C)[C@@H](CN(C)S(=O)(=O)c2cn(C)cn2)Oc2c(NS(=O)(=O)c3cn(C)cn3)cccc2C1=O | / | / | / | i | / | / | / | / | / | / | / | /
CCn1nc(C)cc1C(=O)N1CCCC(Nc2ccc(C(C)C)cc2)C1 (stereo not drawn) | i | i | i | i | -6.4 | / | / | / | / | / | / | /
O=C(Oc1ccc(Oc2ccccc2)cc1)N1CCC(O)CC1 | i | i | i | i | -5.2 | / | / | / | / | / | / | /
O=C(c1ccc2c3n(nc2c1)-c1ccccc1CO3)N1CCCCC1 | i | i | i | i | -6.0 | -2.53* | 0.00695 | ? | 0.0324 | 0.00763 | 0.0197 | 0.00981
CS(=O)(=O)N(CC(O)Cn1c2ccccc2c2ccccc21)c1ccccc1 (stereo not drawn) | i | i | i | i | -7.5 | 0.447 | / | / | / | / | / | /
COc1cccc(C(=O)O[C@@H]2[C@H](Cc3ccccc3)NS(=O)(=O)[C@H]3C[C@@H]4C=C[C@]23O4)c1 | / | / | / | i | / | / | / | / | / | / | / | /
Cc1cccc(OCC(=O)N/N=C/CC(C)c2ccccc2)c1C (stereo not drawn) | i | i | i | i | -5.0 | -4.47* | 0.0089 | 0.00535 | 0.0309 | 0.00737 | ? | 0.0112
CCOc1ccccc1N1CCN(CC(O)COc2ccc3c(C)cc(=O)oc3c2)CC1 (stereo not drawn) | i | i | i | i | -9.4 | 6.25* | 0.0159 | 0.00441 | 0.0267 | 0.00651 | 0.0155 | 0.0099
O=C(CC1C(=O)N(c2ccccc2)C(=S)N1c1ccccc1)c1ccccc1 (stereo not drawn) | i | i | i | i | -4.0 | 2.03 | / | / | / | / | / | /
CC(C)NC(=S)N/N=C/c1sc(N2CCCCC2)nc1-c1cccs1 | i | i | i | i | -2.9 | 3.08* | 0.0106 | 0.0112* | 0.0341 | 0.00988* | 0.0249 | 0.0103
CC(C)Nc1nc(NC(C)(C)C)nc(Oc2ccc(=O)n(C)n2)n1 | i | i | i | i | -6.8 | -0.061 | / | / | / | / | / | /
C/C(=N/NC(N)=S)c1ccc(Br)s1 | i | i | i | i | -7.5 | 19.3* | 0.0108 | 0.0324* | 0.0307 | 0.0138* | 0.0271 | ?
COC(=O)c1c(NC(=S)Nc2ccccc2Cl)sc(C)c1C | i | i | i | i | 1.9 | 6.32* | 0.0133* | 0.0224* | 0.0296 | 0.0143* | ? | 0.0123*
O=c1c2ccccc2[nH]c(=S)n1CCC1=CCCCC1 | i | 26* | i | i | 10.6* | 37.6* | ? | 0.0822* | 0.0478* | 0.032* | 0.0428* | 0.0261*
Cc1cccc(N(C(=O)CCC(=O)Nc2ccccn2)C(C(=O)NC(C)C)c2ccc(O)cc2)c1 (stereo not drawn) | i | i | i | i | -10.6 | -3.54* | 0.00594 | 0.00472 | 0.0287 | 0.00777 | 0.0194 | 0.0121
O=C(CCCn1c(=S)[nH]c2cc3c(cc2c1=O)OCO3)N1CCN(c2ccccc2F)CC1 | i | i | i | i | -10.8 | -0.669 | / | / | / | / | / | /
CCC(=O)Nc1nc(-c2ccccc2)ns1 | i | i | i | i | -9.3 | 2.47* | 0.00726 | 0.00448 | 0.0321 | 0.00741 | 0.019 | 0.0104
COC(=O)c1cc(CNC(=O)c2ccc(N3CCCC3)c([N+](=O)[O-])c2)ccc1OC | i | i | i | i | -3.0 | / | / | / | / | / | / | /
Cc1ccc(CCc2nnc(SCC(=O)Nc3cc(Cl)ccc3Cl)n2-c2ccccc2)o1 | i | i | i | i | -12.0 | -4.74* | 0.00827 | 0.005 | 0.0308 | 0.00641 | 0.0262 | 0.00954
c1ccc(-c2ncnc3ccccc23)cc1 | / | / | / | i | / | / | / | / | / | / | / | /
O=C(Nc1nnc(-c2ccco2)o1)c1ccc(Cl)cc1 | i | i | i | i | -9.6 | 29* | 0.0324* | 0.069* | ? | 0.0314* | 0.0604* | 0.0166*
SMILES | KCNQ1 block | KCNQ1 pot | KCNK9 block | KCNK3 block | hERG protect | Cl transport mod | KCC2 sec1 | KCC2 bumet counter | KCC2 sec2 | HEK293 Tl flux | KCC2 retest ouab | HEK counter2
Cc1cc(C(=O)Nc2ccc([N+](=O)[O-])cn2)cs1 | i | i | i | i | 3.2 | / | / | / | / | / | / | /
O=C(NC(=S)N1CCN(C/C=C/c2ccccc2)CC1)c1ccc(Cl)nc1 | i | i | i | i | 3.1 | 68.2* | 0.00775 | 0.0802* | 0.0625* | 0.0562* | 0.0668* | 0.0543*
Cc1ccccc1-c1cccc([C@@H]2C[C@H]3[C@H](CON3C)CN2Cc2ccccc2)c1 | / | / | / | i | / | / | / | / | / | / | / | /
Cn1c(-c2ccccc2)c(C(=O)CCl)c2ccccc21 | i | i | i | i | -22.3 | -3.94* | 0.00912 | 0.00422 | 0.0307 | 0.00507* | 0.0158* | 0.00911*
O=C(CSc1ccc(-c2ccccc2)nn1)N1CCCc2ccccc21 | i | i | i | i | -13.5 | -4.66* | 0.00754 | 0.00533 | 0.0207* | 0.00708 | ? | 0.0106
O=C(Nc1ncc(S(=O)(=O)c2ccc([N+](=O)[O-])cc2)s1)c1ccccc1F | i | i | i | i | -4.1 | 1.74 | / | / | / | / | / | /
